Source: ChEMBL document CHEMBL1134338, “cis-Unsaturated analogues of 3,8,13,18,23-pentaazapentacosane (BE-4-4-4-4): synthesis and growth inhibitory effects on human prostate cancer cell lines” (2001)

How the values were obtained:
Assay type in all cases: functional
[1] = tested on: DuPro; experiment: Inhibition of cell growth was determined in DUPRO cell line of human prostate tumor using MTT assay, on day 6 after treatment; settings: 144 h, read-out: ID50 (the source's name)
In short: (§1)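 Cells in Eagle's MEM with 10% fetal calf serum and nonessential amino acids were seeded at 500 cells/well and incubated overnight at 37 °C in humidified 95% air/5% CO2. Drug dilutions were then added, each concentration in quadruplicate, with buffer-only control columns, for 6 days. MTT (25 µL of 5 mg/mL) was added for 4 h at 37 °C.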

[2] = tested on: LNCaP; experiment: Inhibition of cell growth was determined in LNCaP cell line of human prostate tumor using MTT assay, on day 6 after treatment; settings: 144 h, read-out: ID50 (the source's name); in short: as §1
[3] = tested on: PC-3; experiment: Inhibition of cell growth was determined in PC-3 cell line of human prostate tumor using MTT assay, on day 6 after treatment; settings: PC-3, 144 h, read-out: ID50 (the source's name); in short: as §1
[4] = tested on: DU-145; experiment: Inhibition of cell growth was determined in DU145 cell line of human prostate tumor using MTT assay, on day 6 after treatment; settings: DU-145, 144 h, read-out: ID50 (the source's name); in short: as §1

| SMILES | IC50 [2] [nM] | IC50 [3] [nM] | IC50 [4] [nM] | IC50 [1] [nM] |
| --- | --- | --- | --- | --- |
| CCNC/C=C\CNC/C=C\CNC/C=C\CNCCCCNCC | 240 | > 31200 |  | > 31200 |
| CCNC/C=C\CNC/C=C\CNCCCCNC/C=C\CNCC | 320 |  |  | > 31200 |
| CCNC/C=C\CNC/C=C\CNCCCCNCCCCNCC | 150 | > 31200 |  |  |
| CCNC/C=C\CNC/C=C\CNC/C=C\CNC/C=C\CNCC | 550 | 200 |  |  |
| CCNC/C=C\CNCCCCNCCCCNC/C=C\CNCC | 300 | 500 |  | 250 |
| CCNC/C=C\CNCCCCNC/C=C\CNCCCCNCC | 540 | > 31200 | 340 | > 31200 |

More lines, in order of falling IC50 [2], values ahead:

| IC50 [2] [nM] | IC50 [3] [nM] | IC50 [4] [nM] | SMILES | IC50 [1] [nM] |
| --- | --- | --- | --- | --- |
| 150 | > 31200 |  | CCNCCCCNC/C=C\CNC/C=C\CNCCCCNCC |  |
| 140 |  |  | CCNC/C=C\CNCCCCNCCCCNCCCCNCC |  |
| 90 | > 31200 | 80 | CCNCCCCNC/C=C\CNCCCCNCCCCNCC |  |
